Source: the EternaBench riboswitch data

System: MS2 coat protein
Test: apparent Kd, MS2 coat protein; higher = weaker binding; RNA-MaP array; FMN 200 µM where present
Procedure, shortened: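 The apparent Kd is reported as the median of filtered per-cluster binding-curve fits. To get these curves, designs transcribed by stalled E. coli RNA polymerase on Illumina sequencing-chip clusters were titrated with SNAP-549-labelled MS2 coat protein from 0.7 or 1.5 nM, doubling to 3 µM. Titrations were run without and then with constant ligand in 100 mM Tris-HCl pH 7.5, 80 mM KCl, 4 mM MgCl2, BSA, DTT, yeast tRNA and Tween-20, and green signal was normalised to red-channel RNA signal and control-cluster median Fmax.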

[1] = designed as: OFF switch for flavin mononucleotide, no ligand
[2] = ligand present: flavin mononucleotide, designed as: OFF switch for flavin mononucleotide
[3] = designed as: ON switch for flavin mononucleotide, no ligand
[4] = ligand present: flavin mononucleotide, designed as: ON switch for flavin mononucleotide

| Sequence | apparent Kd [1] [nM] | apparent Kd [2] [nM] | apparent Kd [3] [nM] | apparent Kd [4] [nM] |
| --- | --- | --- | --- | --- |
| GAUUUACAUGAGGAUCACCCAUGUGAGGAUAUUGGGCUAGCAGAGUGAAUUCGCUGUCCAAGAAGGUACUGGAA | 32.6 | 32.5 |  |  |
| GCAAACAUGAGGAUCACCCAUGUCGGCUAUAAGUCCGCUCACAGAAGGGAUACGCCGGCAGGUGAUCAGGAUAUGUGGGCGCGC |  |  | 239 | 16.5 |
| GCAAAGCCUGACAUGAGGAUCACCCAUGUUAGAUUGUUAUGUCAGGAUAUUGUCUAGAAACUAGACAAGAAGGGAUGCUUUGCC |  |  | 734 | 51.3 |
| GCAAAGCCUGACAUGAGGAUCACCCAUGUUAGAUUGUUAUGUCAGGAUAUUGUCUAGACCCUAGACAAGAAGGGAUGCUUUGCU |  |  | 371 | 26.9 |
| GCAACGCCUGACAUGAGGAUCACCCAUGUUAGAUUGUUAUGUCAGGAUAUUGUCGCUAAAGGUGAUGAGAAGGGAUAUGUUGCU |  |  | 1180 | 71 |
| GCAACGCCUGACAUGAGGAUCACCCAUGUUAGAUUGUUAUGUCAGGAUAUUGUCUCGAAACGAGACGAGAAGGGAUAUGUUGCU |  |  | 1110 | 39 |
| GCAAGAACGGGUCAGUCCCAGAUGAGAAGGGUAGGUGGCGAUGAGUACAUGAGGAUCACCCAUGUACAGGAUAUCAUCAUUGUA | 7.63 | 8.66 |  |  |
| GCAAGUACGAGAGGAUAUUGACAUGAGGAUCACCCAUGUAUUUGGGAGUGUUCACUGAAUUCUUACGAGAAGGCUCGUACAUGC | 246 | 232 |  |  |
| GCACCUUUAUUUGAACCGAUACGAACAUGAGGAUCACCCAUGUAGGAUAUGCUAAAAGUUGUGUUGCAGAAGGACAUUUAGUGC | 9.36 | 8.98 |  |  |
| GCACGGUUGGUAGGAUAUCAUUGCGAUUAGCUAUGAGAAGGACCACAUGAGGAUCACCCAUGUCCUCUAAUUAGCCUGCCGUGC | 152 | 355 |  |  |
| GCACUGGAUGUAGGAUAUCAGGACGAUAAGUCCUGAGAAGGACAUGAGGAUCACCCAUGUAAAAACUUCCCAGUGCAUAAUAUA | 15.4 | 18 |  |  |
| GCACUGGAUGUAGGAUAUCAGGACGAUAAGUCCUGAGAAGGACAUGAGGAUCACCCAUGUAAAACCUCCCAGUGCUAUAAUAUA | 17.1 | 19.7 |  |  |
| GCACUGGAUGUAGGAUAUCAGGACGAUAAGUCCUGAGAAGGACAUGAGGAUCACCCAUGUAAACUCUAACCAGUGCAUAAUAUA | 14 | 20.4 |  |  |
| GCACUUAGAGAGGUACCGUUACGAACAUGAGGAUCACCCAUGUAGGAUAUGCUAAUAGUAUUGAAGCAGAAGGACACUAAGUGC | 7.21 | 30.4 |  |  |
| GCAGCAAUUUAAAACAUGAGGAUCACCCAUGUCGAGAGAUAUGAGGAUAUGCAUCGGAUGAAGAUGCAGAAGGCAUUGUGCUGC |  |  | 24.8 | 7.68 |
| GCAGCGUAUGUAGGAUAUCGGUCAGUUUCUGAUCGAGAAGGACAUGAGGAUCACCCAUGUAAAAUACCGACUUUGUCGGGCUGC | 6.43 | 8.11 |  |  |
| GCAGCUAUUAUUAUACAUGAGGAUCACCCAUGUUACAUGUGUAAGGAUAUUGAUGUUUAUAUAAUCAAGAAGGUACGAAGCUGC |  |  | 11.6 | 7.15 |
| GCAGCUUAUGCAGGAUAUCAGCACGUGUAGUGCUGAGAAGGGCACAUGAGGAUCACCCAUGUGAUCAAUUAAUAUAAAUGCUGC | 12.8 | 48.5 |  |  |
| GCAGGAUAAGUGAGGAUAUACCUCUGGAUACAGAGGUAGAAGGCACAUGAGGAUCACCCAUGUCUAUAACCUGC | 15.5 | 22.4 |  |  |
| GCAGGAUAAGUGAGGAUAUACCUCUGGAUACAGAGGUAGAAGGUACAUGAGGAUCACCCAUGUCUAUAACCUGC | 14.6 | 16.1 |  |  |
| GCAGGGUAUGAGAAGGCAUAAUUUAUCUUACCACAUGUUUACAUGAGGAUCACCCAUGUUUCCUAUGAGGAUAUCAUACCGUGC | 12.4 | 9.98 |  |  |
| GCAGUAUCAGGAUAUACAUGAGGAUCACCCAUGUGACUCCAUAGGAAGCUAUGUGGAUGUAGAAGGGAUCACUG | 54.6 | 183 |  |  |
| GCAUACAUUCGAGGAUAUCGGUGAACAAAUUAACGAGAAGGCGAUAUAAUUUUUAAACUUAUAGACAUGAGGAUCACCCAUGUA |  |  | 23.7 | 20.6 |
| GCAUACAUUCGAGGAUAUCGGUGAACAAAUUAACGAGAAGGCGAUAUAAUUUUUAAACUUAUUGACAUGAGGAUCACCCAUGUA |  |  | 23.2 | 20.8 |
| GCAUAUCAGGGAGGAUAUGACAUGAGGAUCACCCAUGUAAUUAUGGCUCUGUCAGAAGGCCCAUCAUCACUAUAGUGACGAGAA | 479 | 63.2 |  |  |
| GCAUCACAUGAGGAUCACCCAUGUCUUCGGAGCGGAGGAUAUGGUCACUGUAAACAGUGGCCAGAAGGCUGGAUGC |  |  |  | 25.5 |
| GCAUCUCUAUUAGAACCGAUACGAACAUGAGGAUCACCCAUGUAGGAUAUGCUAAAAGUUGUGUUGCAGAAGGACAUUUAAUGC | 9.49 | 8.64 |  |  |
| GCAUGUAAGCAGAAGGGCAGACAUUUUGAUGCUGCAGGAUAUGCAGAAUCAUAUCCACAUGAUAACAUGAGGAUCACCCAUGUA | 19.9 | 24.3 |  |  |

| Sequence | apparent Kd [1] [nM] | apparent Kd [2] [nM] | apparent Kd [3] [nM] | apparent Kd [4] [nM] |
| --- | --- | --- | --- | --- |
| GCAUGUAUAUAAGGAUAUGCAUCACUGAGAAAUUUAGUGAGGAAGAUCACAUGAGGAUCACCCAUGUAGAAGGUAUAUACGUGC | 8.23 | 53.2 |  |  |
| GCAUGUUAUGUCAGGAUAUACCUAUGGAUACAUAGGUAGAAGGGACAUGAGGAUCACCCAUGUCCUAAUCAUGC | 13.4 | 16.7 |  |  |
| GCAUUUGAAGGAUAUGUCUUCGGAAACAUGAGGAUCACCCAUGUAAUACUCAUAUCACGGACAGAAGGUCAGGGUC | 35.1 | 40.9 |  |  |
| GCAUUUUAUGCAGGAUAUUGACUUUGGAUUAAACAAGAAGGGCAUAACAUGAGGAUCACCCAUGUUAUAUAGGUAUAUAUGUUC | 7.45 | 9.62 |  |  |
| GCCAACGCAUGAGGAUAUGCUCCCGUUUCGGGAGCAGAAGGCAUGUCAUAAGACAUGAGGAUCACCCAUGUAGUCAAGAUGGCA |  |  | 291 | 16.7 |
| GCCAACUUAUGAGGAUAUGGCACCUUAUUGGUGCCAGAAGGCAUGUCUCUUGACAUGAGGAUCACCCAUGUAUUAUAGUUGGCA |  |  | 421 | 158 |
| GCCAGGAUGUGAGGAUAUGCUGAGGAUAACUCAGCAGAAGGCACAUGAGGAUCACCCAUGUAAACUUAUAAUAAAUACCCUGGC | 13 | 28.4 |  |  |
| GCCAGGCAUGUAGGAUAUCCAUUGCGUCGCGUUGGAGAAGGGCAACACACAUGAGGAUCACCCAUGUGGUCACCCAUGUAGUGU | 489 | 524 |  |  |
| GCCAGUUAUGUAGGAUAUGCGAGGCGAGCCUGAGCAGAAGGACAUGAGGAUCACCCAUGUAUUGCGGUUUAUGUUCAGAUCGCU | 15.9 | 18.2 |  |  |
| GCCAGUUAUGUAGGAUAUGCGAGGCGAGCCUGAGCAGAAGGACAUGAGGAUCACCCAUGUAUUGCGGUUUGAGUACUGAUCGCU | 38.1 | 215 |  |  |
| GCCAGUUAUGUAGGAUAUGCGCAGCGAGCCUGAGCAGAAGGACAUGAGGAUCACCCAUGUGUUGCGGUUUGAGUACUAAUCGCU | 24.3 | 134 |  |  |
| GCCAUCAUAUGAGGAUAUGACACCGAAACGGUGUCAGAAGGCAUGUCGAUAGACAUGAGGAUCACCCAUGUAUAAAUGAUGGCA |  |  | 780 | 118 |
| GCCAUCGCAUGAGGAUAUCGUCAGGUUUCCUGACGAGAAGGCAUGUCAUAAGACAUGAGGAUCACCCAUGUAGUUAAGAUGGCA |  |  | 658 | 57 |
| GCCAUCGCAUGAGGAUAUGCUCCCGUUUCGGGAGCAGAAGGCAUGCCAUAAGACAUGAGGAUCACCCAUGUAGUUAAGAUGGCA |  |  | 5.71 | 5.75 |
| GCCAUCGCAUGAGGAUAUGCUCCCGUUUCGGGAGCAGAAGGCAUGUCAUAAGACAUGAGGAUCACCCAUGUGGUUAAGAUGGCA |  |  | 335 | 12.4 |
| GCCAUCGCAUGAGGAUAUGCUCCCGUUUCGGGAGCAGAAGGCAUGUGAUAACACAUGAGGAUCACCCAUGUAGUUAAGAUGGCA |  |  | 5.31 | 4.45 |
| GCCAUCGCAUGAGGAUAUGGCACCGUUUCGGUGCCAGAAGGCAUGUCAAAUGACAUGAGGAUCACCCAUGUAGUUAAGGUGGCA |  |  | 225 | 14.9 |
| GCCAUCGCAUGAGGAUAUGGCACCGUUUCGGUGCCAGAAGGCAUGUCUCUUGACAUGAGGAUCACCCAUGUAGUUAAGAUGGCA |  |  | 779 | 52 |
| GCCAUCGUAUGAGGAUAUGACACCGAAACGGUGUCAGAAGGCAUGUCGAUAGACAUGAGGAUCACCCAUGUAUUAACGAUGGCA |  |  | 740 | 94.2 |
| GCCAUCGUAUGAGGAUAUGGCACCGAAACGGUGCCAGAAGGCAUGUCAAUAGACAUGAGGAUCACCCAUGUCUUAUCGAUGGCA |  |  | 19.9 | 18.9 |
| GCCCAAUCCACUUCGGGCCCAGACAGAAGGGCACACGGUCUAAGUCACAUGAGGAUCACCCAUGUGCAGGAUAUGUCUCGACUC | 9.88 | 50.3 |  |  |
| GCCCGCGCUAAGGAUAUCAGGGUUAAAAUAGUAUGAGAAGGUAGCACAUGAGGAUCACCCAUGUGUCCCUUAUG | 16.5 | 17.3 |  |  |
| GCCCGGGCAAACAUGAGGAUCACCCAUGUGUUAUACUUAAUAUAGGAUAUGUUUAUACUUUUUGGGCAGAAGGAUGGCCCGGGC |  |  | 35.1 | 32.4 |
| GCCGAAAGUGUGAGGAUAUACCUAUGGAAACAUAGGUAGAAGGCACAUGAGGAUCACCCAUGUUCCUCAUCGGC | 123 | 623 |  |  |
| GCCGAUUAAGUGAGGAUAUACCUAUGGAUACAUAGGUAGAAGGUACAUGAGGAUCACCCAUGUUCCUCAACGGC | 10.4 | 12.7 |  |  |
| GCCGGAGCAGGAUAUUCAAUAUCACACAUGAGGAUCACCCAUGUCCAGCGAAAGCUGGAGGGAGAAGGGCUCUGGC | 70.8 | 20.3 |  |  |
| GCCGUAAGUGUGAGGAUAUACCUAUGGAAACAUAGGUAGAAGGCACAUGAGGAUCACCCAUGUUCUUAAUCGGC | 134 | 329 |  |  |
